Measured values reported in ChEMBL document CHEMBL1212799 (2010).
≈ marks a conversion by molar mass, not a printed value.

Assays:
Klebsiella pneumoniae [1] = assay: Antibacterial activity against Klebsiella pneumoniae isolate 368 assessed as reduction of bacterial count at 32 ug/ml within 6 hrs in vitro pharmacodynamic model; type: functional
Pseudomonas aeruginosa [2] = assay: fT>MIC in Pseudomonas aeruginosa isolate 896 at 2 gram for every 8 hrs administered as 3 hrs infusion measured over 0-8 hrs in in vitro pharmcodynamic model; type: functional
Klebsiella pneumoniae [3] = assay: Antibacterial activity against Klebsiella pneumoniae isolate 351 assessed as reduction of bacterial count at 8 ug/ml within 6 hrs in vitro pharmacodynamic model; type: functional
Klebsiella pneumoniae [4] = assay: fT>MIC in Klebsiella pneumoniae isolate 353 at 2 gram for every 8 hrs administered as 3 hrs infusion measured over 8-16 hrs in in vitro pharmcodynamic model; type: functional, isoalte 353
Procedure, shortened: (§1)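 Samples assayed by HPLC (linear 0.25–40 µg/ml). Time free drug stayed above the modal triplicate broth-microdilution MIC (CLSI) calculated for each 8-h interval.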

Klebsiella pneumoniae [5] = assay: Antibacterial activity against Klebsiella pneumoniae isolate 328A in vitro pharmacodynamic model; type: functional
Procedure, shortened: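 Inoculum 10^6 CFU/ml; dosing began 0.5 h after inoculation. Two treated models plus one untreated control per isolate; blood-agar counts; change in log10 CFU/ml over 24 h (detection limit 10^1); drug levels checked by HPLC.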

Klebsiella pneumoniae [6] = assay: Antibacterial activity against Klebsiella pneumoniae isolate 334 in vitro pharmacodynamic model; type: functional
Procedure, shortened: (§2)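 Simulated peak 38.4 µg/ml, trough 3.04 µg/ml. CAMHB at 37°C, 10^6 CFU/ml from overnight culture, drug started at 0.5 h. Two treated models plus one growth control. Change in log10 CFU/ml over 24 h on blood agar. Detection limit 10^1 CFU/ml.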

Klebsiella pneumoniae [7] = assay: fT>MIC in Klebsiella pneumoniae isolate 354 at 2 gram for every 8 hrs administered as 3 hrs infusion measured over 0-8 hrs in in vitro pharmcodynamic model; type: functional; procedure, shortened: as §1
Pseudomonas aeruginosa [8] = assay: fT>MIC in Pseudomonas aeruginosa isolate 988 at 2 gram for every 8 hrs administered as 3 hrs infusion measured over 16-24 hrs in in vitro pharmcodynamic model; type: functional
Pseudomonas aeruginosa [9] = assay: fT>MIC in Pseudomonas aeruginosa isolate 762 at 2 gram for every 8 hrs administered as 3 hrs infusion over 24 hrs in in vitro pharmcodynamic model; type: functional
Klebsiella pneumoniae [10] = assay: Antibacterial activity against Klebsiella pneumoniae isolate 368 in vitro pharmacodynamic model; type: functional; procedure, shortened: as §2
Pseudomonas aeruginosa [11] = assay: fT>MIC in Pseudomonas aeruginosa isolate 762 at 2 gram for every 8 hrs administered as 3 hrs infusion measured over 8-16 hrs in in vitro pharmcodynamic model; type: functional
Pseudomonas aeruginosa [12] = assay: fT>MIC in Pseudomonas aeruginosa isolate 1030 at 2 gram for every 8 hrs administered as 3 hrs infusion measured over 16-24 hrs in in vitro pharmcodynamic model; type: functional
Klebsiella pneumoniae [13] = assay: fT>MIC in Klebsiella pneumoniae isolate 334 at 2 gram for every 8 hrs administered as 3 hrs infusion measured over 16-24 hrs in in vitro pharmcodynamic model; type: functional; procedure, shortened: as §1
Klebsiella pneumoniae [14] = assay: fT>MIC in Klebsiella pneumoniae isolate 353 at 2 gram for every 8 hrs administered as 3 hrs infusion measured over 16-24 hrs in in vitro pharmcodynamic model; type: functional, isoalte 353; procedure, shortened: as §1
Pseudomonas aeruginosa [15] = assay: fT>MIC in Pseudomonas aeruginosa isolate 762 at 2 gram for every 8 hrs administered as 3 hrs infusion measured over 16-24 hrs in in vitro pharmcodynamic model; type: functional
Pseudomonas aeruginosa [16] = assay: fT>MIC in Pseudomonas aeruginosa isolate 1177 at 2 gram for every 8 hrs administered as 3 hrs infusion measured over 8-16 hrs in in vitro pharmcodynamic model; type: functional
Klebsiella pneumoniae [17] = assay: fT>MIC in Klebsiella pneumoniae isolate 351 at 2 gram for every 8 hrs administered as 3 hrs infusion measured over 16-24 hrs in in vitro pharmcodynamic model; type: functional; procedure, shortened: as §1
Klebsiella pneumoniae [18] = assay: fT>MIC in Klebsiella pneumoniae isolate 328A at 2 gram for every 8 hrs administered as 3 hrs infusion measured over 8-16 hrs in in vitro pharmcodynamic model; type: functional; procedure, shortened: as §1
Klebsiella pneumoniae [19] = assay: Antibacterial activity against Klebsiella pneumoniae isolate 360 assessed as reduction of bacterial count at 16 ug/ml within 6 hrs in vitro pharmacodynamic model; type: functional
Pseudomonas aeruginosa [20] = assay: Antibacterial activity against Pseudomonas aeruginosa isolate 1030 assessed as reduction of bacterial count at 8 ug/ml within 6 hrs in vitro pharmacodynamic model; type: functional
Klebsiella pneumoniae [21] = assay: Antibacterial activity against Klebsiella pneumoniae isolate 334 assessed as reduction of bacterial count at 32 ug/ml within 6 hrs in vitro pharmacodynamic model; type: functional
Pseudomonas aeruginosa [22] = assay: fT>MIC in Pseudomonas aeruginosa isolate 1038 at 2 gram for every 8 hrs administered as 3 hrs infusion measured over 8-16 hrs in in vitro pharmcodynamic model; type: functional
Pseudomonas aeruginosa [23] = assay: fT>MIC in Pseudomonas aeruginosa isolate 896 at 2 gram for every 8 hrs administered as 3 hrs infusion over 24 hrs in in vitro pharmcodynamic model; type: functional
Klebsiella pneumoniae [24] = assay: Antibacterial activity against Klebsiella pneumoniae isolate 377 assessed as reduction of bacterial count at 2 ug/ml within 6 hrs in vitro pharmacodynamic model; type: functional
Klebsiella pneumoniae [25] = assay: fT>MIC in Klebsiella pneumoniae isolate 361 at 2 gram for every 8 hrs administered as 3 hrs infusion measured over 0-8 hrs in in vitro pharmcodynamic model; type: functional; procedure, shortened: as §1
Pseudomonas aeruginosa [26] = assay: fT>MIC in Pseudomonas aeruginosa isolate 1038 at 2 gram for every 8 hrs administered as 3 hrs infusion measured over 16-24 hrs in in vitro pharmcodynamic model; type: functional
Klebsiella pneumoniae [27] = assay: fT>MIC in Klebsiella pneumoniae isolate 368 at 2 gram for every 8 hrs administered as 3 hrs infusion measured over 0-8 hrs in in vitro pharmcodynamic model; type: functional; procedure, shortened: as §1
Pseudomonas aeruginosa [28] = assay: fT>MIC in Pseudomonas aeruginosa isolate 1038 at 2 gram for every 8 hrs administered as 3 hrs infusion over 24 hrs in in vitro pharmcodynamic model; type: functional
Pseudomonas aeruginosa [29] = assay: Antibacterial activity against Pseudomonas aeruginosa isolate 988 assessed as reduction of bacterial count at 16 ug/ml within 6 hrs in vitro pharmacodynamic model; type: functional
Klebsiella pneumoniae [30] = assay: fT>MIC in Klebsiella pneumoniae isolate 375 at 2 gram for every 8 hrs administered as 3 hrs infusion over 24 hrs in in vitro pharmcodynamic model; type: functional
Klebsiella pneumoniae [31] = assay: fT>MIC in Klebsiella pneumoniae isolate 361 at 2 gram for every 8 hrs administered as 3 hrs infusion over 24 hrs in in vitro pharmcodynamic model; type: functional; procedure, shortened: as §1
Klebsiella pneumoniae [32] = assay: fT>MIC in Klebsiella pneumoniae isolate 375 at 2 gram for every 8 hrs administered as 3 hrs infusion measured over 8-16 hrs in in vitro pharmcodynamic model; type: functional
Pseudomonas aeruginosa [33] = assay: fT>MIC in Pseudomonas aeruginosa isolate 1030 at 2 gram for every 8 hrs administered as 3 hrs infusion measured over 0-8 hrs in in vitro pharmcodynamic model; type: functional
Klebsiella pneumoniae [34] = assay: fT>MIC in Klebsiella pneumoniae isolate 377 at 2 gram for every 8 hrs administered as 3 hrs infusion measured over 16-24 hrs in in vitro pharmcodynamic model; type: functional
Pseudomonas aeruginosa [35] = assay: Antibacterial activity against Pseudomonas aeruginosa isolate 896 assessed as reduction of bacterial count at 16 ug/ml within 6 hrs in vitro pharmacodynamic model; type: functional
Klebsiella pneumoniae [36] = assay: fT>MIC in Klebsiella pneumoniae isolate 351 at 2 gram for every 8 hrs administered as 3 hrs infusion measured over 0-8 hrs in in vitro pharmcodynamic model; type: functional; procedure, shortened: as §1
Pseudomonas aeruginosa [37] = assay: fT>MIC in Pseudomonas aeruginosa isolate 896 at 2 gram for every 8 hrs administered as 3 hrs infusion measured over 16-24 hrs in in vitro pharmcodynamic model; type: functional
Klebsiella pneumoniae [38] = assay: fT>MIC in Klebsiella pneumoniae isolate 360 at 2 gram for every 8 hrs administered as 3 hrs infusion measured over 8-16 hrs in in vitro pharmcodynamic model; type: functional; procedure, shortened: as §1

C[C@@H](O)[C@H]1C(=O)N2C(C(=O)O)=C(S[C@@H]3CN[C@H](C(=O)N(C)C)C3)[C@H](C)[C@H]12 [MEROPENEM]
log10cfu (Klebsiella pneumoniae [1]): >3
fT>MIC (Pseudomonas aeruginosa [2]): 50%
log10cfu (Klebsiella pneumoniae [3]): >3
fT>MIC (Klebsiella pneumoniae [4]): 59%
MIC (Klebsiella pneumoniae [5]): 8 µg/mL (≈ 20.9 µM)
MIC (Klebsiella pneumoniae [6]): 32 µg/mL (≈ 83.4 µM)
fT>MIC (Klebsiella pneumoniae [7]): 68%
fT>MIC (Pseudomonas aeruginosa [8]): 38%
fT>MIC (Pseudomonas aeruginosa [9]): 47%
MIC (Klebsiella pneumoniae [10]): 32 µg/mL (≈ 83.4 µM)
fT>MIC (Pseudomonas aeruginosa [11]): 63%
fT>MIC (Pseudomonas aeruginosa [12]): 78%
fT>MIC (Klebsiella pneumoniae [13]): 0%
fT>MIC (Klebsiella pneumoniae [14]): 0%
fT>MIC (Pseudomonas aeruginosa [15]): 56%
fT>MIC (Pseudomonas aeruginosa [16]): 78%
fT>MIC (Klebsiella pneumoniae [17]): 50%
fT>MIC (Klebsiella pneumoniae [18]): 72%
log10cfu (Klebsiella pneumoniae [19]): >3
log10cfu (Pseudomonas aeruginosa [20]): >=3
log10cfu (Klebsiella pneumoniae [21]): >3
fT>MIC (Pseudomonas aeruginosa [22]): 100%
fT>MIC (Pseudomonas aeruginosa [23]): 47%
log10cfu (Klebsiella pneumoniae [24]): >3
fT>MIC (Klebsiella pneumoniae [25]): 0%
fT>MIC (Pseudomonas aeruginosa [26]): 82%
fT>MIC (Klebsiella pneumoniae [27]): 0%
fT>MIC (Pseudomonas aeruginosa [28]): 69%
log10cfu (Pseudomonas aeruginosa [29]): >=3
fT>MIC (Klebsiella pneumoniae [30]): 16%
fT>MIC (Klebsiella pneumoniae [31]): 0%
fT>MIC (Klebsiella pneumoniae [32]): 0%
fT>MIC (Pseudomonas aeruginosa [33]): 75%
fT>MIC (Klebsiella pneumoniae [34]): 100%
log10cfu (Pseudomonas aeruginosa [35]): >=3
fT>MIC (Klebsiella pneumoniae [36]): 69%
fT>MIC (Pseudomonas aeruginosa [37]): 56%
fT>MIC (Klebsiella pneumoniae [38]): 0%
